Laboratory results taken from ChEMBL document CHEMBL1134105, “Enantioselective synthesis and complement inhibitory assay of A/B-ring partial analogues of oleanolic acid” (Bioorg Med Chem Lett, 2001).
Active and inactive are the calls of the source. The rule behind the calls is not given here.

Assays:
[1] = organism: Homo sapiens; test: In vitro concentration required to inhibit classical pathway complement induced hemolysis in human; NA= not active; type: functional
Method in brief: (§1)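 Classical pathway complement inhibition was tested in vitro; IC50 values are means of three experiments with standard deviation.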

[2] = tested on: SK-MEL; test: Cytotoxicity against human malignant melanoma cell line SK-MEL; NA= not active; type: functional, cell-based
Method in brief: (§2)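 SK-MEL human malignant melanoma cells, 25,000 per well, were exposed to compound solutions for 72 h. Viable cells were counted by neutral red uptake: cells were washed with saline, incubated 1.5 h in 0.17% neutral red in serum-free RPMI, then washed again to remove extracellular dye.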

[3] = organism: Homo sapiens; test: In vitro concentration required to inhibit classical pathway complement induced hemolysis in human; type: functional; method in brief: as §1
[4] = tested on: SK-MEL; test: Cytotoxicity against human malignant melanoma cell line SK-MEL; type: functional, cell-based; method in brief: as §2
[5] = In vitro therapeutic index (IC50 cytotoxicity/ IC50 complement inhibition) was determined; type: functional
[6] = In vitro therapeutic index (IC50 cytotoxicity/ IC50 complement inhibition) was determined; ND=not active; type: functional

Row | Structure (SMILES) | IC50 [1] | IC50 [2] | IC50 [3] | IC50 [4] | TI [5] | TI [6]
1 | COC(=O)c1ccc(/C=C/[C@H]2CCCC3C(C)(C)[C@@H](O)CC[C@@]32C)cc1 (stereo partly specified) | Not Active | Not Active |  |  |  | 
2 | CC1(C)C2CCC[C@H](/C=C/c3ccccc3C(=O)O)[C@@]2(C)CC[C@@H]1O (stereo partly specified) |  |  | 633 µM | 380 µM | 0.6 | 
3 | CC1(C)C2CC[C@@H](Cc3ccccc3C(=O)O)C[C@@]2(C)CC[C@@H]1O (stereo partly specified) |  |  | 616 µM | 484 µM | 0.8 | 
4 | CC1(C)C2CCC(Cc3ccc(C(=O)O)cc3)C[C@@]2(C)CC[C@@H]1O (single isomer, unassigned) |  |  | 610 µM | 378 µM | 0.6 | 
5 | CC1(C)C2CCC[C@H](/C=C/c3ccc(C(=O)O)cc3)[C@@]2(C)CC[C@@H]1O (stereo partly specified) |  |  | 623 µM | 380 µM | 0.6 | 
6 | CC1(C)C2CCC[C@H](/C=C/c3cccc(C(=O)O)c3)[C@@]2(C)CC[C@@H]1O (stereo partly specified) |  |  | 550 µM | 269 µM | 0.5 | 
7 | CC1(C)CC[C@]2(C(=O)O)CC[C@]3(C)C(=CC[C@@H]4[C@@]5(C)CC[C@H](O)C(C)(C)[C@@H]5CC[C@]43C)[C@@H]2C1 [OLEANOLIC_ACID] |  |  |  |  | 1.55 | 
8 | COc1ccc(CO[C@H]2CC[C@]3(C)C[C@H](Cc4ccccc4C(=O)O)CCC3C2(C)C)cc1 (stereo partly specified) | Not Active |  |  | 166 µM |  | 
9 | CC1(C)C2CCC[C@H](/C=C/c3ccccc3C#N)[C@@]2(C)CC[C@@H]1O (stereo partly specified) | Not Active |  |  | 155 µM |  | 
10 | CC1(C)C2CCC(Cc3cccc(C(=O)O)c3)C[C@@]2(C)CC[C@@H]1O (single isomer, unassigned) |  |  | 601 µM | 333 µM | 0.6 | 
11 | COc1ccc(CO[C@H]2CC[C@]3(C)CC(Cc4cccc(C(=O)O)c4)CCC3C2(C)C)cc1 (single isomer, unassigned) |  |  | 488 µM | 180 µM | 0.4 | 
12 | COc1ccc(CO[C@H]2CC[C@]3(C)CC(Cc4ccc(C(=O)O)cc4)CCC3C2(C)C)cc1 (single isomer, unassigned) | Not Active |  |  | 200 µM |  | inactive
